Values joined by “and” are separate entries in the source; they are usually repeats but may differ in a detail not shown here. Equal values may be shown once. Active and inactive are the calls of the source. The calls are words filed in the database; no cut-off is given here.
Tests used:
[1] = target: T1, Fatty-acid amide hydrolase 1 (Homo sapiens, UniProt O00519); experiment: Reversible inhibition of human recombinant FAAH assessed as hydrolysis of [3H]-AEA after 10 mins by liquid scintillation counting
T1 sequence (O00519 whole entry): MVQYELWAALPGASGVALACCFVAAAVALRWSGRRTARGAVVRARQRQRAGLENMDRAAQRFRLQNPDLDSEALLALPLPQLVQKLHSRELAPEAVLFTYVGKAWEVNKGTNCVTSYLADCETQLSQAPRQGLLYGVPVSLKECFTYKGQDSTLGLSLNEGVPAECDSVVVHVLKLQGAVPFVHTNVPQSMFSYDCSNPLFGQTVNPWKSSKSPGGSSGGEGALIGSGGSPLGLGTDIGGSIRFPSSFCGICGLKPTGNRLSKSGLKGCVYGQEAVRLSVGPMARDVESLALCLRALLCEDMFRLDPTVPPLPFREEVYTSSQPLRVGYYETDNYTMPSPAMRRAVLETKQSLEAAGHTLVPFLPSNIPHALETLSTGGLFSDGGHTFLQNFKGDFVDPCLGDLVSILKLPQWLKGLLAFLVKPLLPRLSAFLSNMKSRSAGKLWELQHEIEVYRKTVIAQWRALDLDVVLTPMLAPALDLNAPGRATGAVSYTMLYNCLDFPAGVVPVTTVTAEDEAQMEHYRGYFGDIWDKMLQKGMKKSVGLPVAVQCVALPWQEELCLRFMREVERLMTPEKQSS
Outline: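 In-house recombinant human FAAH (6 μg) in 10 mM Tris-HCl, 1 mM EDTA, 0.1% (w/v) BSA, pH 7.4. Compound in DMSO, or DMSO alone, with [3H]-AEA (2 μM final, 50,000 dpm) for 10 min at 37 °C. Stopped on ice with chloroform/methanol (1:1). Aqueous phase counted for [3H]-ethanolamine; buffer-only blank subtracted. IC50 from three independent experiments in duplicate.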

[2] = target: T1, Fatty-acid amide hydrolase 1; experiment: Irreversible inhibition of human recombinant FAAH assessed as hydrolysis of [3H]-AEA after 10 mins by liquid scintillation counting
[3] = target: T2, Fatty-acid amide hydrolase 1 (Homo sapiens) (UniProt O00519); experiment: Activity of human recombinant FAAH assessed as compound hydrolysis at 10^-5 M after 90 mins by HPLC/MS analysis in presence of PF-750
T2 sequence (whole entry): T1 sequence (O00519 whole entry)
Outline: (§1)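 Recombinant human FAAH (90 μg/tube), made in-house, incubated with compound in TE buffer (10 mM Tris-HCl, 1 mM EDTA, 0.1% w/v BSA, pH 7.4) at 37 °C for 90 min, with or without preincubation with FAAH inhibitor at 5.10^-5 M. Proteins precipitated by centrifugation and supernatant concentrated. Parent [M+H]+ quantified by HPLC/MS as AUC ratio to internal standard, normalized to boiled-enzyme blank. Three independent experiments in duplicate.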

[4] = target: T3, Fatty-acid amide hydrolase 1 (Mus musculus) (UniProt O08914); experiment: Activity of mouse liver homogenate FAAH assessed as compound hydrolysis at 10^-5 M after 90 mins by HPLC/MS analysis in presence of URB-597; type: tissue-based
T3 sequence (whole entry): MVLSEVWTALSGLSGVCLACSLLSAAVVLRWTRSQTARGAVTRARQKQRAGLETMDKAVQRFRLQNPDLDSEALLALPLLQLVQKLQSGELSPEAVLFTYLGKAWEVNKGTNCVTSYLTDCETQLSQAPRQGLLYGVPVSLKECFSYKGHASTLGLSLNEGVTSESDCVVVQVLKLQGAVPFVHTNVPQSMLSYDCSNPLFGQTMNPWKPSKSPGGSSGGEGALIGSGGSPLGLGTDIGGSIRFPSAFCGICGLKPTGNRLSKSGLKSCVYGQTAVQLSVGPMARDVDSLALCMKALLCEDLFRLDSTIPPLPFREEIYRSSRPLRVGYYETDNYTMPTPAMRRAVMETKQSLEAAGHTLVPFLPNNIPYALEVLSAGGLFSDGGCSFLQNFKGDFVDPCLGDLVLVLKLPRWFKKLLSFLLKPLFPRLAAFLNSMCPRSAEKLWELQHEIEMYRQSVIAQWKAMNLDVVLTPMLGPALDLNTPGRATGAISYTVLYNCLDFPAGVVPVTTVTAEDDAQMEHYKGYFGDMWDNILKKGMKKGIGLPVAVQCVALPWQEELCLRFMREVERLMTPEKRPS
Outline: (§2)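 Mouse liver homogenate (800g supernatant from Tris pH 7.4; 22.5 μg/tube) incubated with compound in TE buffer (10 mM Tris-HCl, 1 mM EDTA, 0.1% BSA, pH 7.4), 37 °C, 90 min, with or without preincubation with FAAH inhibitor (5.10^-5 M). Parent and ring-opened product measured by HPLC/MS as AUC ratio to internal standard, normalized to heat-inactivated homogenate. Three independent experiments in duplicate.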

[5] = Metabolic stability of the compound in mouse liver homogenate assessed as compound hydrolysis at 10^-5 M after 90 mins by HPLC/MS analysis; type: ADME, tissue-based; settings: read-out: Drug metabolism
Outline: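 Mouse liver homogenised in Tris buffer pH 7.4 and spun at 800g for 15 min; supernatant used (22.5 μg/tube). Compound incubated in TE buffer (10 mM Tris-HCl, 1 mM EDTA, 0.1% BSA, pH 7.4) for 90 min at 37 °C. Proteins removed and supernatant concentrated. HPLC/MS followed the parent [M+H]+ AUC against an internal standard, normalised to boiled homogenate. Mean ± SEM, 3 experiments in duplicate.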

[6] = target: T2, Fatty-acid amide hydrolase 1 (Homo sapiens); experiment: Activity of human recombinant FAAH assessed as compound hydrolysis at 10^-5 M after 90 mins by HPLC/MS analysis in presence of URB-597; outline: as §1
[7] = target: T3, Fatty-acid amide hydrolase 1 (Mus musculus); experiment: Activity of mouse liver homogenate FAAH assessed as compound hydrolysis at 10^-5 M after 90 mins by HPLC/MS analysis in presence of PF-750; type: tissue-based; outline: as §2
[8] = target: T2, Fatty-acid amide hydrolase 1 (Homo sapiens); experiment: Activity of human recombinant FAAH assessed as compound hydrolysis at 10^-5 M after 90 mins by HPLC/MS analysis; outline: as §1
[9] = target: T3, Fatty-acid amide hydrolase 1 (Mus musculus); experiment: Activity of mouse liver homogenate FAAH assessed as compound hydrolysis at 10^-5 M after 90 mins by HPLC/MS analysis; type: tissue-based; outline: as §2

IC50 ([1]; read-out: IC50)	IC50 ([1]; read-out: pIC50 (converted))	SMILES	Activity [3]	Activity [4]	metabolised at 1.5 h, 10 µM [5]	Activity [6]	Activity [7]	Activity [8]	further results
2.9 µM	2.88 µM	C=CCCC(=O)N1CC([C@@H](C)OCCCCc2ccccc2)C1	–	–	–	–	–	–	–
–	–	C=CCCC(=O)N1C[C@@H]([C@@H](C)OCCCCc2ccccc2)C1=O	inactive	inactive	> 80%	inactive	Active	inactive	IC50 [2]: 0.008 µM and 0.00813 µM
–	–	C=CCCC(=O)N1C[C@@H]([C@@H](C)OC(=O)CCCc2ccccc2)C1=O	–	–	> 80%	–	–	–	pIC50 [1]: 8.27
–	–	CCCCC/C=C\C/C=C\C/C=C\C/C=C\CCCC(=O)NCCO	inactive	inactive	–	inactive	inactive	Active	Activity [9]: Active
82.8 µM	83.2 µM	C=CCCCN1C[C@@H]([C@@H](C)OC(=O)CCCc2ccccc2)C1=O	–	–	–	–	–	–	–
